Assay results reported in ChEMBL document CHEMBL5653605, “Reduced VEGF production, angiogenesis, and vascular regrowth contribute to the antitumor properties of dual mTORC1/mTORC2 inhibitors” (Cancer Res, 2011).
Activity calls are given as the source filed them. The calls are words filed in the database; no cut-off is given here.

How the values were obtained:
OVCAR-5 [1] = experiment: Antitumor activity against human OVCAR-5 cells xenografted in nu/nu CD-1 mouse assessed as tumor growth inhibition at 40 mg/kg qd administered for 14 days and measured twice weekly relative to control; format: functional; settings: OVCAR-5, 336 h, time 14 day, read-out: TGI
Method in brief: (§1)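 Xenograft combination study: H292 or Ovar-5 cells implanted s.c. in the right flank of nu/nu CD-1 mice. Ovar-5 cells grown in RPMI with 10% serum and 1% L-glutamine. […] Tumor growth followed, with growth inhibition reported as median TGI over the dosing period.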

NCI-H292 [2] = experiment: Antitumor activity against human NCI-H292 cells xenografted in nu/nu CD-1 mouse assessed as tumor growth inhibition at 40 mg/kg qd administered for 21 days and measured twice weekly relative to control; format: functional; settings: NCI-H292, 504 h, time 21 day, read-out: TGI; method in brief: as §1
NCI-H292 [3] = experiment: Antitumor activity against human NCI-H292 cells xenografted in nu/nu CD-1 mouse assessed as maximal tumor regression at 40 mg/kg qd administered for 21 days in presence of OSI-027 and measured twice weekly relative to control; format: functional; settings: time 21 day
OVCAR-5 [4] = experiment: Antitumor activity against human OVCAR-5 cells xenografted in nu/nu CD-1 mouse assessed as maximal tumor regression at 40 mg/kg qd administered for 14 days in presence of OSI-027 and measured twice weekly relative to control; format: functional; settings: time 14 day
NCI-H292 [5] = experiment: Antitumor activity against human NCI-H292 cells xenografted in nu/nu CD-1 mouse assessed as tumor growth inhibition at 40 mg/kg qd administered for 21 days in presence of OSI-027 and measured twice weekly relative to control; format: functional; settings: NCI-H292, 504 h, time 21 day, read-out: TGI; method in brief: as §1
OVCAR-5 [6] = experiment: Antitumor activity against human OVCAR-5 cells xenografted in nu/nu CD-1 mouse assessed as tumor growth inhibition at 40 mg/kg qd administered for 14 days in presence of OSI-027 and measured twice weekly relative to control; format: functional; settings: OVCAR-5, 336 h, time 14 day, read-out: TGI; method in brief: as §1
[7] = target: Phosphatidylinositol 4,5-bisphosphate 3-kinase catalytic subunit beta isoform (Homo sapiens, UniProt P42338); experiment: Inhibition of PI3Kbeta (unknown origin) in presence of ATP by HTRF assay
Sequence of Phosphatidylinositol 4,5-bisphosphate 3-kinase catalytic subunit beta isoform (P42338 whole entry, canonical isoform): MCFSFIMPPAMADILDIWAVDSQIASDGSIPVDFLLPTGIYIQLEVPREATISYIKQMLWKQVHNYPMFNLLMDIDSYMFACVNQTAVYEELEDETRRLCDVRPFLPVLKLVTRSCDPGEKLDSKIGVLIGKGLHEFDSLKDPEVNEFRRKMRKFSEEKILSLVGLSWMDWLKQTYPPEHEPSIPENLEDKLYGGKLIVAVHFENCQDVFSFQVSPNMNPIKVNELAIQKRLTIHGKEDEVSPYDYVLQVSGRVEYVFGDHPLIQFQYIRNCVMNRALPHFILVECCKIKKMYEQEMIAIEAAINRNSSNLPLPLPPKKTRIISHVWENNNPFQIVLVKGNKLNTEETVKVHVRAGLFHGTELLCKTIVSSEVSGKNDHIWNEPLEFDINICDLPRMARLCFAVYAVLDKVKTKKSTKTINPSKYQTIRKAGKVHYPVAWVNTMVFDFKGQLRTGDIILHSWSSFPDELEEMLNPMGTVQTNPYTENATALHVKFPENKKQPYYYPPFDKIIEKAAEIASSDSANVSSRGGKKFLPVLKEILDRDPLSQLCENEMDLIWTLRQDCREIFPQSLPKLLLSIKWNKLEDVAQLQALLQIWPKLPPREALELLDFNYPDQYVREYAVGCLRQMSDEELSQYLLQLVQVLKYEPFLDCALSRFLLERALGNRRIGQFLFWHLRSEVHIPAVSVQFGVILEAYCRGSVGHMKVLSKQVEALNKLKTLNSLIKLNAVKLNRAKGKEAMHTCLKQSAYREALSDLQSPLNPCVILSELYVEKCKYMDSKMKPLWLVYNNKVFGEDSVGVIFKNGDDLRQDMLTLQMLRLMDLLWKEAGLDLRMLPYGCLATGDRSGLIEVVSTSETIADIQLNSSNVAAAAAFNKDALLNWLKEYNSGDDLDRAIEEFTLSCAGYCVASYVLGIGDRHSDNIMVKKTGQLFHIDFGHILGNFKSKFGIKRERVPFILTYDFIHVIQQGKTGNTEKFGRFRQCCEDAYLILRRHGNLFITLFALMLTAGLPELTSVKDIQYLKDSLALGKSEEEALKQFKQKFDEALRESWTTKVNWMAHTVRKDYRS
Method in brief: (§2)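 PI3K activity by HTRF assay at […] ATP.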

OVCAR-5 [8] = experiment: Antitumor activity against human OVCAR-5 cells xenografted in nu/nu CD-1 mouse assessed as tumor growth inhibition at 50 mg/kg qd administered for 14 days and measured twice weekly relative to control; format: functional; settings: OVCAR-5, 336 h, time 14 day, read-out: TGI; method in brief: as §1
[9] = target: Vascular endothelial growth factor receptor 2 (Homo sapiens, UniProt P35968); experiment: Inhibition of VEGFR2 phosphorylation (unknown origin) by cell based assay
Sequence of Vascular endothelial growth factor receptor 2 (P35968 whole entry): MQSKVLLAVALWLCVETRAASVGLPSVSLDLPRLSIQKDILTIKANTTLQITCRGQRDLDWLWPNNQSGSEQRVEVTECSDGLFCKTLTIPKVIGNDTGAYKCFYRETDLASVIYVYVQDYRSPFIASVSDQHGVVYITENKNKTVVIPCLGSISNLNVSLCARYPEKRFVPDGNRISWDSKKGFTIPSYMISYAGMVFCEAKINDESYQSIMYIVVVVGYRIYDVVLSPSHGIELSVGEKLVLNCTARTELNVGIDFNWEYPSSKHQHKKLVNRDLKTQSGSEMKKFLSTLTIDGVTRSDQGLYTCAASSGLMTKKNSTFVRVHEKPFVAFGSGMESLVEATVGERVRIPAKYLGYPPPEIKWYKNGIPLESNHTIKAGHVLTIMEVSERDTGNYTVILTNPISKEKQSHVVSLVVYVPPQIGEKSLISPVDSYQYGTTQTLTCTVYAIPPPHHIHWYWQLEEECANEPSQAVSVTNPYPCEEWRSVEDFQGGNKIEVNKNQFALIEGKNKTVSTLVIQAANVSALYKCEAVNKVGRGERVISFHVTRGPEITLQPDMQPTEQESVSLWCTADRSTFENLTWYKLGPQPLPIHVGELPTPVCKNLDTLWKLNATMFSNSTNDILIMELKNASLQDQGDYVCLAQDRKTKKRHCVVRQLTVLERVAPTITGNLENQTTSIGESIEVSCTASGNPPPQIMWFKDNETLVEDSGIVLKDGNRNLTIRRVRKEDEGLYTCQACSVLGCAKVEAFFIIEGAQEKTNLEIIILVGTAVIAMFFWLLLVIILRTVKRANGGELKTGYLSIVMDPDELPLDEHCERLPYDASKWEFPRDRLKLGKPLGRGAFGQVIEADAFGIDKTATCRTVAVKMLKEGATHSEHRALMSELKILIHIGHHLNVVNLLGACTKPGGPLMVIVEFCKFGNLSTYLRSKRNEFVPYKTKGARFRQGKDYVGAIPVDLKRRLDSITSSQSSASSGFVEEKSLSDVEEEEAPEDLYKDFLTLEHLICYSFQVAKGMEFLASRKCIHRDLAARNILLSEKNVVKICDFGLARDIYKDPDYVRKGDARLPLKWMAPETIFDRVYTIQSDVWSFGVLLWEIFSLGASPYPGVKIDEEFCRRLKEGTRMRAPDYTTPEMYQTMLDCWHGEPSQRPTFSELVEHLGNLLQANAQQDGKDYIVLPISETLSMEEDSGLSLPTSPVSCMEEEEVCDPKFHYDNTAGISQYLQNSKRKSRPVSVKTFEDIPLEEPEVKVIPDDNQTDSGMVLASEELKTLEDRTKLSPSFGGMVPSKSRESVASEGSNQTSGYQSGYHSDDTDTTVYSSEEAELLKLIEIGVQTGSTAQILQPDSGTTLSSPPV

[10] = target: Epidermal growth factor receptor (Homo sapiens, UniProt P00533); experiment: Inhibition of EGFR phosphorylation (unknown origin) by cell based assay
Sequence of Epidermal growth factor receptor (P00533 whole entry): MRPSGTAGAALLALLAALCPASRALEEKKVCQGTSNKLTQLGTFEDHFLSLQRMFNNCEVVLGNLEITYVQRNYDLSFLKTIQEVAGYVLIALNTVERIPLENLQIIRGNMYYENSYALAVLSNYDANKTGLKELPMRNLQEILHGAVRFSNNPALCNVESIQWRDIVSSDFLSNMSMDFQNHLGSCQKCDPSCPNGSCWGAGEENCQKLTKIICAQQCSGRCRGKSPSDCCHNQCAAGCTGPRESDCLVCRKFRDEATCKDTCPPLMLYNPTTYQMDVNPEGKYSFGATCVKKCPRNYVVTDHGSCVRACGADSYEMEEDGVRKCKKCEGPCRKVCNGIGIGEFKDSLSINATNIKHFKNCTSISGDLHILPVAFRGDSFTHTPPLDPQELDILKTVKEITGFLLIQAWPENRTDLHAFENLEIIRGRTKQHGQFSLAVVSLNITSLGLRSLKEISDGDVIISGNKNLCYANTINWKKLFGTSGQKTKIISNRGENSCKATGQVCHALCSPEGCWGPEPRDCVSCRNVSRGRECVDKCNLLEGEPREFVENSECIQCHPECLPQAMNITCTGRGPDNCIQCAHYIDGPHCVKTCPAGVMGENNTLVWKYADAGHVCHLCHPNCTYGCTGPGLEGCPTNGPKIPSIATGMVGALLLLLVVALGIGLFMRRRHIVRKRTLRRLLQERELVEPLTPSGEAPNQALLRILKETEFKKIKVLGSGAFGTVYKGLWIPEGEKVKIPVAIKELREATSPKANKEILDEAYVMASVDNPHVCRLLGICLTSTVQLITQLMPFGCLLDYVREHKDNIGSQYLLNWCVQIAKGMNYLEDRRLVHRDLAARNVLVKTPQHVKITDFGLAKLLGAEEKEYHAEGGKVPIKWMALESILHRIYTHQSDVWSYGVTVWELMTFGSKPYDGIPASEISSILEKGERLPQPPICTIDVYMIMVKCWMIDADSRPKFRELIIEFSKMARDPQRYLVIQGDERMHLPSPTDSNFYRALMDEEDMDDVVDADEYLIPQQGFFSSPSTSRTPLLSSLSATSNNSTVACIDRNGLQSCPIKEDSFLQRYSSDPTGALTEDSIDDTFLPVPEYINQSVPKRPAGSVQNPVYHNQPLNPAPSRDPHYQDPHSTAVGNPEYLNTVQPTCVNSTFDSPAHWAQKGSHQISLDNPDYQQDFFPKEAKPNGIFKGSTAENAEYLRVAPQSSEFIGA

Mus musculus [11] = experiment: In vivo inhibition of S6 phosphorylation at 235/236 residues in nu/nu CD-1 mouse xenografted with human GEO cells at 65 mg/kg administered for 12 days and measured 2 to 24 hrs post last dose by Western blot analysis; format: functional, organism-based; settings: time 290-312 hrs
Method in brief: (§3)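 nu/nu CD-1 mice carrying s.c. GEO flank xenografts dosed 65 mg/kg for 12 days; tumors snap-frozen 2, 8, 24 h after dosing, homogenized in Triton X-100/HEPES pH 7.4 lysis buffer with phosphatase inhibitors; phospho and total 4E-BP1 (37/46), Akt (S473), S6 (235/236) quantified by Western blot; n=2.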

[12] = target: Eukaryotic translation initiation factor 4E-binding protein 1 (Homo sapiens) (UniProt Q13541); experiment: (§4) Inhibition of 4E-BP1 phosphorylation at Ser 37/46 residues in serum deprived/insulin stimulated human OVCAR-3 cells harboring PTEN and wild type PI3K preincubated for 2 hrs followed by insulin stimulation and measured immediately by Western blot analysis; format: cell-based; settings: dose 0.001-10 µM
Sequence of Eukaryotic translation initiation factor 4E-binding protein 1 (Homo sapiens) (Q13541 whole entry): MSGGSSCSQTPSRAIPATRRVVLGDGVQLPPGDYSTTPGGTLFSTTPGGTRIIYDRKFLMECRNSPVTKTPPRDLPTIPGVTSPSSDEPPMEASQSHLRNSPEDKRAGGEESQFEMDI

OVCAR-3 [13] = experiment: as §4, with “S6K” for “4E-BP1 phosphorylation”, “[…]” for “Ser 37/46”, “PI3K assessed as inhibition of s6 substrate phosphorylation at […] residue at 0.001 to 10 uM” for “PI3K”; format: cell-based; settings: dose 0.001-10 µM
[14] = target: RAC-alpha serine/threonine-protein kinase (Homo sapiens) (UniProt P31749); experiment: Inhibition of AKT phosphorylation at Ser 473 site in serum deprived/insulin stimulated human OVCAR-3 cells harboring PTEN and wild type PI3K preincubated for 2 hrs followed by insulin stimulation and measured immediately by Western blot analysis; format: cell-based; settings: dose 0.001-10 µM
OVCAR-5 [15] = experiment: Antitumor activity against human OVCAR-5 cells xenografted in nu/nu CD-1 mouse assessed as maximal tumor regression at 50 mg/kg qd administered for 14 days in presence of sunitinib and measured twice weekly relative to control; format: functional; settings: time 14 day
[16] = target: T1, Serine/threonine-protein kinase mTOR (Homo sapiens, UniProt P42345); experiment: Inhibition of mTOR (unknown origin) assessed as reduction in 4E-BP1 phosphorylation by cell based assay
GEO = experiment: Antitumor activity against human GEO cells xenografted in nu/nu CD-1 mouse assessed as slower tumor growth at 65 mg/kg administered once a day for 12 days and measured twice weekly; format: functional, organism-based; settings: time 12.0 day
[17] = target: T1, Serine/threonine-protein kinase mTOR; experiment: Inhibition of mTOR (unknown origin)
[18] = Drug concentration in nu/nu CD-1 mouse plasma xenografted with human GEO cells at 65 mg/kg administered for 12 days and measured 2 hrs post last dose; format: ADME, organism-based
Method in brief: (§5)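 nu/nu CD-1 mice bearing s.c. right-flank GEO xenografts dosed at 65 mg/kg for 12 days; plasma drug level sampled at 2 or 8 h after last dose; median reported.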

mTORC1 = mTORC1 (Homo sapiens, UniProt P42345); experiment: Competitive inhibition of mTORC1 immunoprecipitated from human HeLa cells using His-tagged 4E-BP1 as substrate incubated for 30 mins in presence of ATP by chemiluminescence based ELISA
Method in brief: (§6)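 Native mTORC1 or mTORC2 complex immunoprecipitated from HeLa lysates; kinase reaction run at 1 mM ATP.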

[19] = Inhibition of MAPK (unknown origin) signaling axis assessed as reduction in phosphorylated ERK1/2 level by cell based assay; settings: Homo sapiens
OVCAR-3 [20] = experiment: Inhibition of S6K phosphorylation at 235/236 residues in serum deprived/insulin stimulated human OVCAR-3 cells harboring PTEN and wild type PI3K at 0.001 to 10 uM preincubated for 2 hrs followed by insulin stimulation and measured immediately by Western blot analysis; format: cell-based; settings: dose 0.001-10 µM
[21] = target: Phosphatidylinositol 4,5-bisphosphate 3-kinase catalytic subunit gamma isoform (Homo sapiens, UniProt P48736); experiment: Inhibition of PI3Kgamma (unknown origin) in presence of ATP by HTRF assay; method in brief: as §2
NCI-H292 [22] = experiment: Antitumor activity against human NCI-H292 cells xenografted in nu/nu CD-1 mouse assessed as tumor growth inhibition at 50 mg/kg qd administered for 21 days in presence of sunitinib and measured twice weekly relative to control; format: functional; settings: NCI-H292, 504 h, time 21 day, read-out: TGI; method in brief: as §1
NCI-H292 [23] = experiment: Antitumor activity against human NCI-H292 cells xenografted in nu/nu CD-1 mouse assessed as maximal tumor regression at 50 mg/kg qd administered for 21 days in presence of sunitinib and measured twice weekly relative to control; format: functional; settings: time 21 day
Ephrin type-A receptor 2 = Ephrin type-A receptor 2 (Homo sapiens, UniProt P29317); experiment: Inhibition of EphA2 phosphorylation (unknown origin) by cell based assay
Sequence of Ephrin type-A receptor 2 (P29317 whole entry): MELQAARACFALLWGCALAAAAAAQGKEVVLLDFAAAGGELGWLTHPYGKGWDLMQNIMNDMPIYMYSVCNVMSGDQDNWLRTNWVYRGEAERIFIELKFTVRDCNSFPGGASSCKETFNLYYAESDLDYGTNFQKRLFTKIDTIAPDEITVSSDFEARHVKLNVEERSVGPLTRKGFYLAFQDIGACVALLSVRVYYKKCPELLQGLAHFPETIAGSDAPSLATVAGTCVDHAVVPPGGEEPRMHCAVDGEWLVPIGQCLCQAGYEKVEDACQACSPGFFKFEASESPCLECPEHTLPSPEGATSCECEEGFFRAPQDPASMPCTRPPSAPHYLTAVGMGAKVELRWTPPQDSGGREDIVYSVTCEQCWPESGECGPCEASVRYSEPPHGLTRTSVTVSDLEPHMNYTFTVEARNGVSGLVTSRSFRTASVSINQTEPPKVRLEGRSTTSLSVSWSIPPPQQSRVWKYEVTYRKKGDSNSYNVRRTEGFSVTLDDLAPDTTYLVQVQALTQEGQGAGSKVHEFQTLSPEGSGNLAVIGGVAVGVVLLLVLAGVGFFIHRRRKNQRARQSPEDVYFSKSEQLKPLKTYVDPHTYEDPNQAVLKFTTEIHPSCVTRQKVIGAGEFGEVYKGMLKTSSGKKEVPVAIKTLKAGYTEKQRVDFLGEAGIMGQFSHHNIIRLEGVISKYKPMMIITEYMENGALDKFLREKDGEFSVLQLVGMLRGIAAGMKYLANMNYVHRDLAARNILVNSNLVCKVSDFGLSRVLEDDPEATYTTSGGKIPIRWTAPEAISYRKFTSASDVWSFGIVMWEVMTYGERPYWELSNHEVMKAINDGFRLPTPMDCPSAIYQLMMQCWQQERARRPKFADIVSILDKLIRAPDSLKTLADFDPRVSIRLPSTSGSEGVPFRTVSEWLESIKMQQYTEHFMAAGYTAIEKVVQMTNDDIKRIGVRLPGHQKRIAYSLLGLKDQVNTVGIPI

NCI-H292 [24] = experiment: Antitumor activity against human NCI-H292 cells xenografted in nu/nu CD-1 mouse assessed as tumor growth inhibition at 50 mg/kg qd administered for 21 days and measured twice weekly relative to control; format: functional; settings: NCI-H292, 504 h, time 21 day, read-out: TGI; method in brief: as §1
[25] = Drug concentration in nu/nu CD-1 mouse plasma xenografted with human GEO cells at 65 mg/kg administered for 12 days and measured 8 hrs post last dose; format: ADME, organism-based; method in brief: as §5
Mus musculus [26] = experiment: In vivo inhibition of AKT phosphorylation at Ser473 residues in nu/nu CD-1 mouse xenografted with human GEO cells at 65 mg/kg administered for 12 days and measured 2 to 24 hrs post last dose by Western blot analysis relative to control; settings: time 290-312 hrs
mTORC2 = mTORC2 (Homo sapiens, UniProt P42345); experiment: Competitive inhibition of mTORC2 immunoprecipitated from human HeLa cells using His-tagged 4E-BP1 as substrate incubated for 30 mins in presence of ATP by chemiluminescence based ELISA; method in brief: as §6
OVCAR-5 [27] = experiment: Antitumor activity against human OVCAR-5 cells xenografted in nu/nu CD-1 mouse assessed as tumor growth inhibition at 50 mg/kg qd administered for 14 days in presence of sunitinib and measured twice weekly relative to control; format: functional; settings: OVCAR-5, 336 h, time 14 day, read-out: TGI; method in brief: as §1
[28] = target: Proto-oncogene tyrosine-protein kinase Src (Homo sapiens, UniProt P12931); experiment: Inhibition of SRC (unknown origin) assessed as reduction in phosphorylated FAK level by cell based assay
[29] = target: Proline-rich AKT1 substrate 1 (Homo sapiens) (UniProt Q96B36); experiment: Inhibition of PRAS40 phosphorylation at Ser 246 residue in serum deprived/insulin stimulated human OVCAR-3 cells harboring PTEN and wild type PI3K preincubated for 2 hrs followed by insulin stimulation and measured immediately by Western blot analysis; format: cell-based; settings: dose 0.001-10 µM
Mus musculus [30] = experiment: In vivo inhibition of 4E-BP1 phosphorylation at Ser37/46 residues in nu/nu CD-1 mouse xenografted with human GEO cells at 65 mg/kg administered for 12 days and measured 2 hrs post last dose by Western blot analysis; format: functional, organism-based; settings: time 290.0 hrs; method in brief: as §3

Compound `CCN(CC)CCNC(=O)c1c(C)[nH]c(/C=C2\C(=O)Nc3ccc(F)cc32)c1C` [SUNITINIB] has an inhibition in vivo at 40 mg/kg (OVCAR-5 [1]) of 68%, an inhibition in vivo at 40 mg/kg (NCI-H292 [2]) of 47% and an Activity (NCI-H292 [3]) of 59%. For the same compound, the Activity (OVCAR-5 [4]) was 38%, the inhibition in vivo at 40 mg/kg (NCI-H292 [5]) was 100% and the inhibition in vivo at 40 mg/kg (OVCAR-5 [6]) was 100%.
With `COc1cccc2cc(-c3nc([C@H]4CC[C@H](C(=O)O)CC4)n4ncnc(N)c34)[nH]c12` [OSI-027] the IC50 [7] was > 30 µM, the inhibition in vivo at 50 mg/kg (OVCAR-5 [8]) was 55% and the IC50 [9] was > 40 µM. For the same compound, the IC50 [10] was > 40 µM, the inhibition (Mus musculus [11]) was “Active” and the inhibition [12] was “Dose-Dependent Effect”. The inhibition (OVCAR-3 [13]) was “Active”, the inhibition [14] was “Dose-Dependent Effect” and the Activity (OVCAR-5 [15]) was 38%. For the same compound, the IC50 [16] was 1000 nM, the Activity (GEO) was “Active” and the IC50 [17] was 4 nM. For the same compound, the concentration at 290 h [18] was 21.3 µM, the IC50 (mTORC1) was 22 nM and the IC50 [19] was > 20 µM. The inhibition (OVCAR-3 [20]) was “Active”, the IC50 [21] was 420 nM and the inhibition in vivo at 50 mg/kg (NCI-H292 [22]) was 100%. The Activity (NCI-H292 [23]) was 59%, the IC50 (Ephrin type-A receptor 2) was > 40 µM and the inhibition in vivo at 50 mg/kg (NCI-H292 [24]) was 61%. The concentration at 296 h [25] was 14.9 µM, the inhibition (Mus musculus [26]) was “Active” and the IC50 (mTORC2) was 65 nM. The inhibition in vivo at 50 mg/kg (OVCAR-5 [27]) was 100%, the IC50 [28] was > 40 µM and the inhibition [29] was “Dose-Dependent Effect”. For the same compound, the inhibition (Mus musculus [30]) was “Active”.
